Bioassay records from PubChem.
HSF1 inhib – HSF1 inhibition. NIH3T3-HGL HSE-luciferase, MG132-induced, luminescence 8 h; active compounds read low. activity change, negative = inhibition, % at 7.5 µM (by protocol). 0.77% of 300,000 active;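 active = more than half of replicate wells show activity change below -50%, luminescence cut by over half; inconclusive = some wells, but at most half, below -50%; inactive = no replicate well below -50%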;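 note: luciferase reports HSF-1 transcriptional activity via heat shock element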
Lmaj promast – reduces viability of Leishmania major promastigotes; resazurin fluorescence viability; inhibition, % at 10 µM; 9% of 200,000 active; AID 1063; in the data active = inhibition above about 50%;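 note: promastigotes grown with compound for 44 hours at 28 °C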
T cruzi repl – blocks replication of Trypanosoma cruzi; T. cruzi beta-gal in NIH3T3, luminescence, 90 h; inhibition, % (no concentration beside the values); 1.4% of 300,000 active;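 active = mean inhibition across valid replicates above about 55%, limit read from the data; inconclusive = mean below that limit but half or more replicates reach it; inactive = mean below it, under half of replicates reach it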;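 note: signal also drops with host cell toxicity which is not excluded here; higher percent means less beta-gal luminescence so fewer parasites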
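Material: NIH/3T3 host cells with β-galactosidase reporter T. cruzi; Input: 5,000 host fibroblasts per well; Medium: DMEM, 2% fetal bovine serum; Compound: 50 nL DMSO compound solution per well; Schedule: 3 h host attachment, then at least 90 h co-culture; Detection: luminescent β-galactosidase signal after 60 min lysis.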
HSF-1 act – increases HSF-1 driven luciferase reporter signal. 1.7% of 300,000 active. NIH3T3-HGL HSF-1 luciferase reporter, MG132, 8 h; 100% = twice DMSO control signal. AID 504408. activation, % at 9 µM;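 active = mean replicate activation of at least 50% with a set share of replicates each reaching 50%; inconclusive = only one of those two conditions met; inactive = mean below 50% and too few replicates reaching it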
Hsp70 act – switches on Hsp70 transcription | HeLa Hsp70 promoter luciferase reporter, luminescence; scaled: vehicle 0, proteasome-inhibitor control 100% | activation, % at 10 µM | 0.04% of 200,000 active | AID 1203;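 active = activation above the mean across all tested compounds plus 3 SD, cutoff set per campaign, cut at about 5.5% in these data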
Hits are given with their value; - = inactive; ? = inconclusive; . = not tested or not shown. Shown is part of a subset that was picked to be rich in hits.

SMILES	HSF1 inhib	Lmaj promast	T cruzi repl	HSF-1 act	Hsp70 act
N#Cc1c(N)nc2c3c(sc(=N)c2c1N)NC(=O)CC3c1ccccc1 (configuration not stated)	-	-	-	-	-
COC(=O)c1sc(NC(=O)/C=C/c2ccc(C)o2)nc1C	-	-	-	57.0	-
Cc1scc(C(=O)N/N=C/c2ccc(OCC(C)C)cc2)c1C	-	87.7	-	-	-
OCCCCNCc1ccc(OCc2ccccc2)cc1	-	90.0	-	-	-
Cc1cc(=O)n2nc(-c3ccc(C(F)(F)F)cc3)sc2n1	-70	-	-	-	-
CCOc1cc(/C=N/NC(=O)c2cccnc2)ccc1OCC(=O)N(C)C	-	-	-	-	-
O=C(Cc1cn(Cc2cccc(Cl)c2)c2ccccc12)N1CCCCCC1	-	99	59	-	-
Cc1nc([N+](=O)[O-])cn1CC(O)c1ccc(F)cc1 (configuration not stated)	-	.	-	-	.
CCCn1c(NCc2cc(C)ccc2O)nc2ccccc21	-	77.0	-	-	-
O=C(Cc1ccccc1)Nc1ccccc1C(=O)N1CCN(c2ccccc2)CC1	-	.	-	-	.
O=C(Nc1ncc(Cc2ccccc2)s1)c1cccs1	-	-	-	55	-
FC(F)(F)c1cccc(N2CCN(CC3CC4C=CC3C4)CC2)c1 (configuration not stated)	-	82.0	-	-	-
Fc1cccc(-c2cc3nc4c(c(N5CCN(c6cnccn6)CC5)n3n2)CCCC4)c1	.	-	.	.	-
Cc1cc(C)c(S(=O)(=O)Nc2nnc(C3CCCCC3)s2)c(C)c1	-	.	-	-	.
c1ccc(CNc2nc3ccccc3[nH]2)cc1	-	-	-	-	-
COc1ccc(N=C2S/C(=C\c3ccc(N4CCOCC4)o3)C(=O)N2CCc2c[nH]c3ccccc23)cc1	-	100.5	56.4	-	-
Clc1ccc(-c2nnc(-c3ccccc3)o2)c(Cl)c1	-	-	-	-	-
CCOc1ccc(CN(C)CCc2ccccn2)cc1	-	-	-	-	-
CC(=O)n1cc([C@H]2C=C(C(=O)N3CCN(Cc4ccccc4)CC3)O[C@@H](OCc3ccc(CO)cc3)C2)c2ccccc21	-	-	68.4	-	-
COc1cccc(-c2ccc(NC(=O)C3CCCN(CCCn4nc(C)cc4C)C3)cc2)c1 (configuration not stated)	-	.	-	-	.
Cc1cccc(NCCC#N)c1	-	-	-	-	-
Cc1cccc(-c2nnc(NC(=O)c3cccs3)s2)c1	-80	-	-	-	-
O=[N+]([O-])c1ccc(/C=N/Nc2nc(N3CCCCC3)nc(N3CCCCC3)n2)o1	-	100	63	-	-
CC1CCCN(C(c2ccccc2)c2sc3ncnn3c2O)C1 (configuration not stated)	-	-	-	-	-
Cc1ccc(C(=O)C2CCOC(C)(C)C2)cc1 (configuration not stated)	-	-	-	-	-
SMILES	HSF1 inhib	Lmaj promast	T cruzi repl	HSF-1 act	Hsp70 act
O=c1cc(NCc2ccccc2)[nH]c(=O)[nH]1	-	.	-	-	.
CC(C(=O)NC1CCCC1)N1CCN(Cc2ccccc2)CC1 (configuration not stated)	-	72.5	-	-	-
CC1=CC(C)(C)N2C(=O)C3(C(C#N)=C(N)Oc4cc(C)oc(=O)c43)c3cc(C)cc1c32 (configuration not stated)	-	91	55	-	-
O=C(Cn1cnc2scc(-c3cccc([N+](=O)[O-])c3)c2c1=O)NCc1ccco1	-	-	-	-	-
CN1CCN(S(=O)(=O)c2ccc(NC(=O)c3csc4ccccc34)cc2)CC1	-	56	-	-	-
Cc1cc(C(=O)Nc2ccc3[nH]ccc3c2)no1	-	.	-	-	.
Cc1ccc(Cc2cnc(NC(=O)C3CCCO3)s2)cc1 (configuration not stated)	-	-	-	-	-
CCN(CC)CCNC(=O)COc1ccc(Cl)cc1Cl	-	75.1	-	-	-
COc1ccc(NC(=O)c2cc3ccccc3o2)cc1	-	-	-	55	-
Cc1cccc(NC(=O)C2Cc3ccccc3CN2C(=O)OCc2ccccc2)c1C (configuration not stated)	-	98.2	-	-	-
Cc1ccc(OCC(=O)O/N=C(\N)c2ccccn2)cc1	-	-	-	57	-
COc1cccc2sc(Nc3nc(-c4ccccn4)cs3)nc12	-	100	75	128	-
Oc1[nH]c2ccccc2c1N=Nc1cccc(Cl)c1	-	.	-	68.9	.
O=C(CO/N=C/c1ccc(OC(F)F)cc1)NC1CCCCCC1	-	-	-	-	-
Cc1ccc2c(Cl)cc(Cl)c(OCC(=O)Nc3cc(S(=O)(=O)N(C)C)ccc3C)c2n1	-	68.5	-	-	-
Cc1nc2ccccc2c(=O)n1NC(=O)C1CC1C (configuration not stated)	-	-	-	-	-
COC(=O)c1ccc(OC)c(Cn2c(=O)n(C)c(=O)c3sccc32)c1	-	.	-	-	.
Cc1ccc(S(N)(=O)=O)cc1NC(=O)/C=C/c1ccc2c(c1)OCO2	-	-	-	-	-
Cc1ccc(C(=O)Oc2oc(-c3ccccc3)nc2C=Nc2ccc(N(C)C)cc2)cc1	-	-	-	143.8	-
Oc1ccc(CNCC2COc3ccccc3O2)cc1 (configuration not stated)	-	88.1	-	-	-
C=CCc1ccc(O)c(-c2ccc(O)c(CC=C)c2)c1	-	-	-	-	-
Cc1ccc(C)c(NC(=O)C2CC(O)CN2C(=O)Oc2ccccc2)c1 (configuration not stated)	-	.	-	66.6	.
COc1ccc(-c2cc(C#N)nc(N3CCN(C)CC3)n2)cc1	-	-	66	-	-
Cc1ccc2c(Cl)cc(Cl)c(OCC(=O)Nc3cccc(S(=O)(=O)N(C)C)c3)c2n1	-	-	-	-	-
Cn1c(O)c(N=NC(=O)Cn2c(C(F)(F)F)nc3ccccc32)c2ccccc21	-	-	-	-	-
SMILES	HSF1 inhib	Lmaj promast	T cruzi repl	HSF-1 act	Hsp70 act
S=C(Nc1ccc(Cl)cc1)N1CCN(Cc2ccccc2)CC1	-	-	-	-	-
Cc1ccc(OCCn2cnc3cc([N+](=O)[O-])ccc3c2=O)cc1	-	-	72	-	-
Cc1ccc(N2CCN(S(=O)(=O)N3CCCCC3)CC2)cc1Cl	-	76	-	-	-
CC(C)(C)N1C(=O)[C@H]2[C@@H](c3ccc(Br)cc3)N3C(=O)N(c4cccc(Br)c4)C(=O)[C@@]3(Cc3ccccc3)[C@H]2C1=O	-	.	58	-	.
C=CCn1c2ccccc2c2nnc(SCC(=O)O)nc21	-60	.	-	-	.
CCOc1ccc(N(CC(=O)Nc2ccc(C)c(Cl)c2)S(C)(=O)=O)cc1	-	.	-	-	.
O=C(NC1(C(=O)NC2CCCCC2)CCCCC1)c1ccc2c(c1)OCO2	-	93	-	-	-
O=C(O)CCC1(C(=O)O)OCCc2ccccc21 (configuration not stated)	-66.7	-	-	-	-
